Rows were chosen to be rich in hits. Some 3.7% of all compounds tested hit in one or more screens of this group.
KCNK9 block = KCNK9 potassium channel inhibitors, primary screen, HEK293 cells, thallium flux | Potassium channel subfamily K member 9 (Homo sapiens), Q9NPC2 | FluxOR thallium flux fluorescence; stronger effect = lower value | B-score at 10 µM | actives 1.2% (n = 310,000) | AID 488922, 2010;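 active = ratio B-score over 3 SD below the library mean, with starting fluorescence within 5 SD of its mean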;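 also: negative B-score means less thallium flux so channel inhibition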
KCNK3 block = human KCNK3 channel inhibitors, primary screen, CHO cells, FluxOR thallium flux, B-score; FluxOR fluorescence; stronger effect = lower value; B-score at 10 µM; actives 0.84% (n = 340,000); AID 602410, 2012;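 active = B-score under library mean minus 4 SD, starting fluorescence ratio at most library mean plus 5 SD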;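 also: more negative B-score means stronger inhibition of thallium flux through KCNK3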
Target sequence (O14649 whole entry, looked up): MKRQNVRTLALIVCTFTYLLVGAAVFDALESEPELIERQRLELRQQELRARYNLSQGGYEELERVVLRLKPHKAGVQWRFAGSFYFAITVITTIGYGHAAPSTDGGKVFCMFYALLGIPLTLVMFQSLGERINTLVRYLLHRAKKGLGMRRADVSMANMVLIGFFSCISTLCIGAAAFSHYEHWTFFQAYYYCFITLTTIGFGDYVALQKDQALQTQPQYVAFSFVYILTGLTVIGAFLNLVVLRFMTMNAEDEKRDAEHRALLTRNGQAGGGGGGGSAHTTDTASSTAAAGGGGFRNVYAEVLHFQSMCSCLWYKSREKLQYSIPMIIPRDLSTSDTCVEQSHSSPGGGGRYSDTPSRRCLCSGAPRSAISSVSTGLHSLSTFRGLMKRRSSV
KCNQ1 inh = inhibitors of human KCNQ1 channel, primary screen, cell-based, thallium flux, high-throughput; Potassium voltage-gated channel subfamily KQT member 1 (Homo sapiens), P51787; CHO-K1 KCNQ1, FluxOR thallium flux fluorescence; stronger effect = higher value; B-score at 10 µM; actives 1.3% (n = 310,000); AID 2642, 2010;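 active = compounds whose thallium flux B-score, printed positive for inhibition, exceeds three library SD while starting fluorescence stays within three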;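 also: channel opened by potassium depolarization with thallium stimulus after 20 min compound exposure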
hERG protect = hERG rescue from dofetilide block, primary screen, cell-based, CHO-hERG, FluxOR thallium flux, dofetilide IC70; Voltage-gated inwardly rectifying potassium channel KCNH2 (Homo sapiens), Q12809; dofetilide IC70 present; activation (rescue from dofetilide block), less the hit threshold, % at 10 µM; actives 0.51% (n = 310,000); AID 1511, 2009;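 active = activation above the mean of controls blocked by dofetilide plus 5 SD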;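 also: thallium influx through hERG after potassium depolarization seen as dye fluorescence rise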
Kir21 block = inhibitors of mouse Kir2.1 inward-rectifier potassium channel; actives 0.85% (n = 310,000); B-score at 10 µM; AID 1672, 2009; Inward rectifier potassium channel 2 (Mus musculus), P35561; HEK293-Kir2.1, FluxOR thallium flux fluorescence; stronger effect = lower value;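 active = fluorescence ratio B-score at or below minus 3 SD of library scores, with starting-brightness B-score within 2 SD, cut at about -4.2 in these data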;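 also: channel flux triggered by added potassium and thallium sulfate stimulus; B-score of peak minus minimum fluorescence over baseline after thallium stimulus; more negative B-score means stronger Kir2.1 block with less thallium influx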
KCNQ1 act = potentiators or activators of KCNQ1 channel, primary screen, cell-based, thallium flux, high-throughput; Potassium voltage-gated channel subfamily KQT member 1 (Homo sapiens), P51787; CHO-K1 KCNQ1, thallium flux FluxOR fluorescence; stronger effect = higher value; B-score at 10 µM; actives 0.35% (n = 310,000);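 active = fluorescence ratio B-score, a plate-corrected score, at least three library SD, with initial intensity B-score within 5 SD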
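Schedule – 37 °C overnight plating, 90-min dark dye load, 20-min compound pretreatment · System – stable KCNQ1 CHO-K1 line · Probe or stimulus – thallium- and potassium-containing depolarizing buffer · Measured by – kinetic FluxOR fluorescence, 10 s baseline plus 110 s post-stimulus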
KCNK3 inh conf = retest of human KCNK3 channel inhibitors, confirmation, CHO cells, FluxOR thallium flux, triplicate | shares compounds with KCNK3 block | FluxOR fluorescence; 0% buffer, 100% carvedilol maximal block | ratio percent of control, % at 10 µM | actives 99% (n = 2,400);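 active = ratio percent of control, averaged over triplicates, above buffer control mean plus 5 SD, cut at about 64% in these data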;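 also: ratio is the fluorescence rise from min to max over baseline after thallium stimulus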
KCNK3 uninduced = thallium flux inhibition in non-induced cells, primary screen, counter-screen for KCNK3 inhibitor project, cell-based, non-induced KCNK3 line, FluxOR thallium, triplicate; non-induced KCNK3 parental cells; stronger effect = lower value; thallium flux ratio (lower = more inhibition) at 10 µM; actives 40% (n = 2,400); shares compounds with KCNK3 block; AID 651747, 2012;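 active = thallium flux ratio, averaged over three wells, more than 5 SD below the buffer control mean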;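 also: host cells are CHO cells without KCNK3 induction; ratio is peak minus trough fluorescence over baseline then normalized to buffer controls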
Numbers without * were called inactive; i = inactive; . = no result given.

SMILES | KCNK9 block | KCNK3 block | KCNQ1 inh | hERG protect | Kir21 block | KCNQ1 act | KCNK3 inh conf | KCNK3 uninduced
CCc1ccc(NC(=O)CSc2nnc(CNC(=O)c3ccco3)o2)cc1 | i | i | i | -5 | -0.73 | i | . | .
CCOc1cc(/C=N/NC(=O)CN2CCOCC2)ccc1OCc1ccc(Cl)cc1 | i | -11* | i | -5 | -1.1 | i | 0 | i
C[C@H]1CN([C@@H](C)CO)C(=O)c2cc(NS(=O)(=O)c3ccc(Cl)cc3)ccc2O[C@@H]1CN(C)CC1CCCCC1 | . | -13* | . | . | . | . | 93* | i
COc1ccccc1OCC(=O)N/N=C/c1c(O)ccc2ccccc12 | -8.6* | -10* | i | -22 | 0.38 | i | 132* | i
Cc1cc(Cl)nc(Cl)c1C(=O)NCc1ccc(Cl)cc1 | i | i | i | -9 | 0.54 | i | . | .
CC1CCN(S(=O)(=O)c2ccc3ncn(CC(=O)N(C)Cc4ccccc4)c(=O)c3c2)CC1 | i | -13* | i | -2 | -0.02 | i | 72* | i
Cc1cccc(C(CC(=O)NCc2ccco2)c2ccccc2)c1O (stereo not drawn) | i | -9* | i | -18 | 0.01 | i | 110* | i
CNC(=S)NNC(=O)c1cccc(N(C)C)c1 | i | i | i | -16 | -0.49 | i | . | .
O=C(Nc1nnc(-c2ccccc2)o1)c1cc(Cl)sc1Cl | i | i | i | 4 | 0.57 | i | . | .
COc1ccc(S(=O)(=O)NCc2cccnc2)cc1NC(=O)c1ccccc1C | . | i | . | . | . | . | . | .
O=C(COC(=O)CC1SC(N2CCCC2)=NC1=O)Nc1ccc(Br)cc1 (stereo not drawn) | . | i | . | . | . | . | . | .
CC1CCCN(c2nc3ccccc3nc2C(C#N)S(=O)(=O)c2cccs2)C1 (stereo not drawn) | i | i | i | -5 | -0.3 | i | . | .
CCN(CC)S(=O)(=O)c1cc(NC(=S)NC(=O)C2CCCC2)ccc1C | . | -16* | . | . | . | . | 101* | i
Cc1cccc(NC(=O)c2nc[nH]c2C(=O)NCCCCNC(=O)c2[nH]cnc2C(=O)Nc2cccc(C)c2)c1 | . | i | . | . | . | . | . | .
CCN(CC(=O)Nc1ccccc1OC)C(=O)CC1CCCC1 | . | i | . | . | . | . | . | .
CCOC(=O)CSc1nc2ccccc2c(=O)n1CC1CCCC1 | i | -11* | i | -12 | -1.1 | i | 116* | 0.15*
CCNc1nc(NC(C)C)nc(SCCOC(=O)c2ccccc2)n1 | i | i | i | -6 | -1.4 | i | . | .
COc1ccc(O)c(C(=O)c2cnn(-c3ccc(Cl)cc3)c2)c1 | i | -12* | i | -4 | 0.34 | i | 92* | i
CN(CC(=O)Nc1cc(C(F)(F)F)ccc1-n1cncn1)Cc1ccccc1N1CCOCC1 | . | i | . | . | . | . | . | .
O=C(CO/N=C/c1cccc([N+](=O)[O-])c1)Nc1ccc2ccccc2c1 | i | -9.2* | i | 3 | -0.8 | i | 98* | i
Cc1ccc(S(=O)(=O)NCC(=O)N(CC2CCCO2)C(C(=O)NC2CCCCC2)C(C)C)cc1 (stereo not drawn) | i | i | i | -5 | 1.5 | i | . | .

Bioassay records: PubChem BioAssay, Johns Hopkins Ion Channel Center
